Results on 8 compounds are retold here after ChEMBL document CHEMBL4825777, “Tripeptides as Integrin-Linked Kinase Modulating Agents Based on a Protein-Protein Interaction with α-Parvin” (ACS Med Chem Lett, 2021).

Activity calls are given as the source filed them. The rule behind the calls is not given here. Non-standard residues stand in square brackets, D forms with d. Residues, ends and D or L forms follow the SMILES beside them. 2Nal = N[C@@H](Cc1ccc2ccccc2c1)C(=O)O

For data set [1], the target named is T1, Scaffold protein ILK (Homo sapiens) (UniProt Q13418).
T1 sequence (whole entry): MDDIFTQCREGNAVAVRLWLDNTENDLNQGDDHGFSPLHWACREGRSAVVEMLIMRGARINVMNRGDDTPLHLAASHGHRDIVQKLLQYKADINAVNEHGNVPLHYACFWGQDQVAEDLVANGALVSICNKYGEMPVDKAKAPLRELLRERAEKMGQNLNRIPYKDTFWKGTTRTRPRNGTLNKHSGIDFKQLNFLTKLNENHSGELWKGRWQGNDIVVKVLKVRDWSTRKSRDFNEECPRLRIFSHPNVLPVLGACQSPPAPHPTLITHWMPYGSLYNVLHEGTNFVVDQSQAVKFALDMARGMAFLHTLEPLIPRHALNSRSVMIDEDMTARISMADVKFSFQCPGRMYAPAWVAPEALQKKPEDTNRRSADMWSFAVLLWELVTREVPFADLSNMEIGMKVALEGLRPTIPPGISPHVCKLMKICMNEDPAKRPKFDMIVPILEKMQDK
As to the kind of experiment: Modulation of ILK in human mesangial cells assessed as reduction in GSK-3beta phosphorylation at ser9 residue at 50 uM measured upto 90 mins by Western blot analysis. In kind it is cell-based. The following applies: Mesangial cell, time min <=90.

Data set [2] concerns the target T1, Scaffold protein ILK (Homo sapiens). The data set is described as follows: Modulation of ILK in human mesangial cells assessed as reduction in AKT phosphorylation at Ser473 residue at 50 uM measured upto 90 mins by Western blot analysis. In kind it is cell-based. The following applies: Mesangial cell, time min <=90. For orientation: In western blotting, separated proteins are transferred to a membrane and probed.

Data set [3] concerns Mesangial cell. The data set is described as follows: Induction of F-actin polymerization in human mesangial cells assessed as F-actin levels at 50 uM measured after 24 hrs by Alexa 568-phalloidin based confocal microscopy. The following applies: filed as activator. The essentials: (§1)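 Human mesangial cells incubated 24 h with compound at 50 μM, or with buffer as control. Cells stained with Alexa 568 phalloidin and F-actin examined by confocal microscopy. F-actin amount measured in three independent assays; mean ± SEM expressed as percent of control values; p < 0.05 vs control.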

Data set [4] has as its target T1, Scaffold protein ILK (Homo sapiens). As to the kind of experiment: Induction of ILK (unknown origin).
Data set [5] can be described thus: Cytotoxicity against human mesangial cells assessed as reduction in cell viability at 1 to 100 uM incubated for 24 hrs by MTT assay. In kind it is cell-based. The following applies: dose 1-100 µM.
The subject of data set [6] is Mesangial cell. As to the kind of experiment: Induction of F-actin polymerization in human mesangial cells ILK siRNA assessed as increase in phalloidin content at 50 uM measured after 24 hrs by Alexa 568-phalloidin based confocal microscopy relative to control. The following applies: filed as activator. The essentials: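 Human mesangial cells transfected with ILK siRNA, or scrambled siRNA as transfection control; cells then held in buffer (control) or compound at 50 μM for 24 h. Stained with Alexa 568 phalloidin and imaged by confocal microscopy. F-actin quantified in three independent assays; mean ± SEM as percentage vs control, p < 0.05 vs control.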

The target in data set [7] is T1, Scaffold protein ILK (Homo sapiens). As to the kind of experiment: Inhibition of ILK (unknown origin).
Data set [8] has as its system Mesangial cell. The data set is described as follows: Induction of F-actin polymerization in human mesangial cells assessed as increase in F-actin levels measured after 24 hrs by Alexa 568-phalloidin based confocal microscopy. Put shortly:
as §1

Consider `COC(=O)[C@@H](NC(=O)[C@H](Cc1ccccc1)NC(=O)[C@H](Cc1ccc(O)cc1)NC(C)=O)C(C)C` (Ac-Tyr-Phe-Val-OMe), for which the result in data set [1], in data set [2] and in data set [4] was inactive. For the same compound, the result in the data set on Mesangial cell [3] was Active. The Activity entry was “Non-Toxic” in data set [5] and 100% in the data set with Mesangial cell [6].
Turning to `COC(=O)[C@H](CO)NC(=O)[C@H](Cc1ccc2ccccc2c1)NC(=O)[C@H](Cc1ccc(O)cc1)NC(C)=O` (Ac-Tyr-[2Nal]-Ser-OMe), the inhibition entry in data set [7] is “Active”. The outcome in data set [4] was inactive.
Turning to `COC(=O)[C@@H](NC(=O)[C@H](Cc1ccccc1)NC(=O)[C@H](C)NC(C)=O)C(C)C` (Ac-Ala-Phe-Val-OMe), the result in data set [4] was inactive. Also, the Activity entry in data set [5] was “Non-Toxic”; in the data set on Mesangial cell [6], 59%.
Regarding `CC(=O)N[C@@H](Cc1ccc(O)cc1)C(=O)N[C@@H](Cc1ccccc1)C(=O)N[C@H](C(=O)O)C(C)C` (Ac-Tyr-Phe-Val-OH), the outcome (with Mesangial cell [8]; in data set [4]) was inactive.
For the compound `COC(=O)[C@H](C)NC(=O)[C@H](Cc1ccccc1)NC(=O)[C@H](Cc1ccc(O)cc1)NC(C)=O` (Ac-Tyr-Phe-Ala-OMe), the result in data set [4] was inactive.
Still for that read-out and setting: next, `COC(=O)[C@@H](NC(=O)[C@H](C)NC(=O)[C@H](Cc1ccc(O)cc1)NC(C)=O)C(C)C` (Ac-Tyr-Ala-Val-OMe): “inactive”; `COC(=O)[C@H](CO)NC(=O)[C@H](Cc1ccccc1)NC(=O)[C@H](Cc1ccc(O)cc1)NC(C)=O` (Ac-Tyr-Phe-Ser-OMe): “inactive”.
In the case of `COC(=O)[C@@H](NC(=O)[C@H](Cc1ccc2ccccc2c1)NC(=O)[C@H](Cc1ccc(O)cc1)NC(C)=O)C(C)C` (Ac-Tyr-[2Nal]-Val-OMe), the inhibition entry in data set [7] is “Active”. Moreover, the outcome in data set [4] was inactive.
